Active and inactive are the calls of the source. The calls are words filed in the database; no cut-off is given here.

In assay [1] the test system is Radical scavenging activity. Briefly: Antioxidant activity assessed as 300 uM DPPH free radical scavenging activity under dark condition after 30 mins by microplate reader analysis. It counts as functional. A digest of the protocol: (§1)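 Compounds at final 6.25, 12.5, 25, 50, 75 and 100 μM mixed with DPPH (final 150 or 300 μM) in EtOH containing 5% DMSO; EtOH/5% DMSO control. A517 read at steady state after 30 min at room temperature in the dark. Triplicate tests averaged.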

Assay [2] deals with Radical scavenging activity. Briefly: Antioxidant activity assessed as 150 uM DPPH free radical scavenging activity under dark condition after 30 mins by microplate reader analysis. It counts as functional. A digest of the protocol: as §1
Assay [3] addresses Amyloid-beta precursor protein (Homo sapiens) (UniProt P05067). Briefly: Neuroprotective activity against amyloid beta (25 to 35)-induced cell death in human SH-SY5Y cells assessed as cell viability at 0.08 uM after 24 hrs by MTT assay relative to control. It counts as functional, cell-based.
The target is the same in assay [4]. In words: Neuroprotective activity against amyloid beta (25 to 35)-induced cell death in human SH-SY5Y cells assessed as cell viability at 2 uM after 24 hrs by MTT assay relative to control. It counts as functional, cell-based.
Assay [5] is described as follows: Antioxidant activity assessed as reduction of TPTZ-Fe3+ to TPTZ-Fe2+ at 0.15 to 1.5 mM after 5 mins by FRAP assay. The assay is classed as functional.
The target of assay [6] is Amyloid-beta precursor protein (Homo sapiens) (UniProt P05067). In words: Neuroprotective activity against amyloid beta (25 to 35)-induced cell death in human SH-SY5Y cells assessed as cell viability at 0.4 uM after 24 hrs by MTT assay relative to control. The assay is classed as functional, cell-based.
Chain of Amyloid-beta precursor protein (Homo sapiens) (P05067 whole entry): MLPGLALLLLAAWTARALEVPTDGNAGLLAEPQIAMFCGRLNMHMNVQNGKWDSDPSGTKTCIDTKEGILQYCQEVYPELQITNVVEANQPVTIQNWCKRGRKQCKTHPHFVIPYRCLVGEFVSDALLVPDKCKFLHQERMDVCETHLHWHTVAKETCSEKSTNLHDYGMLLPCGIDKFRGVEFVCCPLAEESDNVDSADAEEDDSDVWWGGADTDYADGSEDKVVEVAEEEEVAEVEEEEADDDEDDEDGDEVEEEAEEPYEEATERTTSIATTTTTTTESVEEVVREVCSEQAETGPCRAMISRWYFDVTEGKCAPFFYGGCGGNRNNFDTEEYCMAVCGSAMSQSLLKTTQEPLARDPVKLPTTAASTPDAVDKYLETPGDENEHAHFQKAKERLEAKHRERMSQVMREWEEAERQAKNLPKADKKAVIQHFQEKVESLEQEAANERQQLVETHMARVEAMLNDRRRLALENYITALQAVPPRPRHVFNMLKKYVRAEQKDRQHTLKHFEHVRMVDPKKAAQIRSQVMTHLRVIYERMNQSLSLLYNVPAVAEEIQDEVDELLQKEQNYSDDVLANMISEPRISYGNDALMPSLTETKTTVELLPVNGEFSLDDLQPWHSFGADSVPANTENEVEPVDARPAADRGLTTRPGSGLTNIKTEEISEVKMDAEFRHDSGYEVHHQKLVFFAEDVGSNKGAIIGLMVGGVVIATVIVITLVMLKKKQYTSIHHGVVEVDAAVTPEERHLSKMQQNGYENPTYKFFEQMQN
Assay [7] has the same target. In words: Neuroprotective activity against amyloid beta (25 to 35)-induced cell death in human SH-SY5Y cells assessed as cell viability at 10 uM after 24 hrs by MTT assay relative to control. The assay is classed as functional, cell-based.
Assay [8] can be described thus: Antioxidant activity assessed as reduction of TPTZ-Fe3+ to TPTZ-Fe2+ after 5 mins by FRAP assay. It counts as functional. A digest of the protocol:
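Working reagent prepared fresh from TPTZ solution, TPTZ diluent and detective buffer (1:10:1 v/v), prewarmed to 37 °C. Samples at 0.15–1.5 mM (5 μL) mixed with 180 μL reagent and held 5 min at 37 °C, then A593 read. Activity expressed as FeSO4 equivalents from a FeSO4 standard curve (0.15–5.00 mM).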

In the case of VITAMIN E, the IC50 in assay [1] stood at 62.1 µM; in assay [2] it was 26.9 µM.

For `COc1ccc([C@H]2O[C@H](c3ccc4c(c3)OCO4)[C@@H](C)[C@H]2C)cc1OC`, the Activity in assay [3] was 58.2%; in assay [4], 58.6%; in assay [6] it was 58.1%; in assay [7] it was 60.4%. Further, the outcome in assay [5] was inactive.

Turning to `OC[C@H](Cc1ccc2c(c1)OCO2)[C@H](CO[C@@H]1O[C@H](CO[C@@H]2O[C@@H](CO)[C@H](O)[C@H]2O)[C@@H](O)[C@H](O)[C@H]1O)Cc1ccc2c(c1)OCO2`, the Activity in assay [3] came out at 58%; in assay [4] it was 62%; in assay [6], 59.2%; in assay [7], 58.3%. Further, the outcome in assay [5] was inactive.

For `COc1ccc(C[C@@H](C)[C@@H](C)Cc2ccc3c(c2)OCO3)cc1OC`, the Activity in assay [3] was 58.1%; in assay [4], 61.1%; in assay [6] it was 62.2%; in assay [7], 61.9%. Further, the outcome in assay [5] was inactive.

Regarding `COc1cc([C@H]2O[C@H](c3ccc4c(c3)OCO4)[C@@H](C)[C@H]2C)ccc1O`, the IC50 in assay [1] worked out at 44.5 µM; in assay [2] it was 23.3 µM. Moreover, the Activity entry in assay [8] was “Dose-dependent effect”.

As to `COc1cc([C@@H]2c3cc(OC)c(O)cc3C=C(C)[C@H]2C)ccc1O`, the Activity is 58.6% in assay [3]; 62.1% in assay [4]; “Dose-dependent effect” in assay [8]; 60.7% in assay [6]; 65.2% in assay [7]. In addition, the results for the IC50 in assay [1] and in assay [2] were 83.4 µM and 37.5 µM, respectively.

On to `COc1cc(C[C@H](C)[C@H](C)Cc2ccc3c(c2)OCO3)ccc1O` [AUSTROBAILIGNAN 6], for which the Activity in assay [3] is 57%; in assay [4], 61.8%; in assay [8], “Dose-dependent effect”; in assay [6], 61.5%; in assay [7], 64.4%. The IC50 in assay [1] was found to be 75.1 µM; in assay [2], 33.2 µM.

`Cc1c(C)c2c(c(C)c1O)CCC(C)(C(=O)O)O2` (stereo unspecified): the result in assay [5] was Active.

With `COc1cc(C[C@@H](C)[C@@H](C)Cc2ccc(O)c(OC)c2)ccc1O` [MESODIHYDROGUAIARETIC ACID], the Activity in assay [3] is 62.2%; in assay [4], 69.2%; in assay [8] it was “Dose-dependent effect”; in assay [6], 63.8%; in assay [7], 68.3%. Besides, the IC50 was 34.6 µM in assay [1] and 15.7 µM in assay [2].

As for `COc1ccc([C@H](OC(=O)c2ccc3c(c2)OCO3)[C@H](C)C(C)=O)cc1OC`, the outcome in assay [5] was inactive.

In the case of `COc1ccc(C(=O)O[C@@H](c2ccc3c(c2)OCO3)[C@H](C)C(C)=O)cc1OC`, the Activity is 58.3% in assay [3], 68.9% in assay [4], 65.4% in assay [6] and 66.8% in assay [7]. Further, the result in assay [5] was inactive.

For the molecule `COc1ccc([C@H]2c3cc4c(cc3C[C@@H](C)[C@@H]2C)OCO4)cc1OC`, the Activity in assay [3] stood at 57.4%; in assay [4] it was 59.8%; in assay [6], 58.2%; in assay [7], 58.7%. Besides, the result in assay [5] was inactive.

With `COc1cc([C@H]2c3cc4c(cc3C[C@@H](C)[C@@H]2C)OCO4)ccc1O`, the Activity is 57.7% in assay [3]; 60.5% in assay [4]; “Dose-dependent effect” in assay [8]; 59.9% in assay [6]; 60.5% in assay [7]. Besides, the IC50 in assay [1] amounted to 360 µM; in assay [2], 181 µM.

As for `O=C1O[C@H]([C@@H](O)CO)C(O)=C1O` [ASCORBIC ACID], the Activity was 54.1% in assay [3], 58.5% in assay [4], 55.6% in assay [6] and 58% in assay [7]. Besides, the IC50 in assay [1] amounted to 59.3 µM; in assay [2] it was 24.7 µM.

For `OC[C@H](Cc1ccc2c(c1)OCO2)[C@H](CO[C@@H]1O[C@H](CO)[C@@H](O)[C@H](O)[C@H]1O)Cc1ccc2c(c1)OCO2`, the Activity in assay [3] stood at 65%; in assay [4] it was 63.1%; in assay [6], 64%; in assay [7], 65.2%. Moreover, in assay [5], the outcome was inactive.

Source of the values: ChEMBL document CHEMBL3286204, “Lignans from the fruit of Schisandra glaucescens with antioxidant and neuroprotective properties” (J Nat Prod, 2014).
